Measurements published in ChEMBL document CHEMBL1141410, “Eremophilane-type sesquiterpene derivatives from the roots of Ligularia lapathifolia” (J Nat Prod, 2007).

Tests used:
Format in all cases: cell-based
HepG2 = experiment: Cytotoxicity against human HEPG2 cells after 48 hrs by MTT colorimetric assay; conditions: HepG2, 48 h
Summary of the method: (§1)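 Cells maintained in RPMI-1640 with 10% heat-inactivated FBS, penicillin and streptomycin at 37 °C, 5% CO2; exponentially growing cells seeded at 1 × 10^5 cells/mL, treated after 24 h at 0.1–100 or 0.15–150 mg/L, six replicate wells per point. After 48 h, MTT added for 4 h at 37 °C, then 10% SDS–0.01 M HCl overnight; A570 read, cytotoxicity % versus untreated cells.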

CCRF S-180 = experiment: Cytotoxicity against mouse S180 cells after 48 hrs by MTT colorimetric assay; conditions: CCRF S-180, 48 h; summary of the method: as §1
[1] = Cytotoxicity against human MGC803 cells after 48 hrs by MTT colorimetric assay; conditions: MGC-803, 48 h; summary of the method: as §1

| Structure (SMILES) | IC50 (HepG2) [µM] | IC50 (CCRF S-180) [µM] | IC50 [1] [µM] |
| --- | --- | --- | --- |
| CC1=C2[C@@H]3OC(=O)C4=CCC[C@H](C[C@]2(O)OC1=O)[C@@]43C | > 100 | > 100 | > 100 |
| COC(=O)C1=CCC[C@@H]2CC(C(C)=O)=C[C@]12C | 46.5 | 19.9 | 35.4 |
| CO[C@]12C[C@H]3CCC=C4C(=O)O[C@@H](C1=C(C)C(=O)O2)[C@]43C | 12.7 | 73.1 | > 100 |
| CCO[C@]12C[C@H]3CCC=C4C(=O)O[C@@H](C1=C(C)C(=O)O2)[C@]43C | 40.5 | 36.6 | 53.9 |
| C/C=C(/C)C(=O)OC1CC[C@@H]2CC(=O)C(C(C)C(=O)OC)=C[C@]2(C)C1C(=O)OC (stereo not given in full) | > 100 | > 100 | > 100 |
